Measured values: ChEMBL document CHEMBL1133135, “Grignard-mediated synthesis and preliminary biological evaluation of novel 3-substituted farnesyl diphosphate analogues” (Bioorg Med Chem Lett, 2000)

Assays:
[1] = biological target: Protein farnesyltransferase (Homo sapiens) (UniProt P49354+P49356); test: Relative Vmax for Farnesyltransferase at 10 uM; type: protein-complex assay
In short: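 Baculovirus-expressed, purified recombinant mammalian FTase in a continuous fluorometric assay with dansyl-GCVLS-OH peptide cosubstrate, testing each FPP analogue as alternative prenyl donor. Relative Vmax is the Vmax with analogue at 10 μM divided by the Vmax with FPP at 10 μM under the same conditions. Analogue concentrations were checked by phosphate analysis.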

[2] = test system: CC(C)=CCC/C(C)=C/CC/C(=C/COP(=O)(O)OP(=O)(O)O)C1CCCC1; test: Km for mammalian protein Farnesyltransferase expressed in baculovirus
[3] = test system: CC(C)=CCC/C(C)=C/CC/C(C)=C/COP(=O)(O)OP(=O)(O)O

Row | Molecule | Krel [1] | Km [2] [µM] | Km [3] [µM]
1 | CC(C)=CCC/C(C)=C/CC/C(=C/COP(=O)(O)OP(=O)(O)O)C(C)C | 0.013 |  | 
2 | C=C/C(=C\COP(=O)(O)OP(=O)(O)O)CC/C=C(\C)CCC=C(C)C | 0.521 |  | 
3 | C=CC/C(=C\COP(=O)(O)OP(=O)(O)O)CC/C=C(\C)CCC=C(C)C | 0.053 |  | 
4 | CCC(C)/C(=C\COP(=O)(O)OP(=O)(O)O)CC/C=C(\C)CCC=C(C)C (configuration not stated) | 0 |  | 
5 | Protein farnesyltransferase (Homo sapiens) (from UniProt P49354+P49356) |  | 0.102 | 0.107
6 | CC(C)=CCC/C(C)=C/CC/C(=C/COP(=O)(O)OP(=O)(O)O)c1ccc(F)cc1 | 0.002 |  | 
7 | C=C(C)/C(=C\COP(=O)(O)OP(=O)(O)O)CC/C=C(\C)CCC=C(C)C | 0 |  | 
8 | CC(C)=CCC/C(C)=C/CC/C(=C/COP(=O)(O)OP(=O)(O)O)C1CCCC1 | 0.072 |  | 
9 | CC(C)=CCC/C(C)=C/CC/C(=C/COP(=O)(O)OP(=O)(O)O)CC(C)C | 0 |  | 
10 | CCC/C(=C\COP(=O)(O)OP(=O)(O)O)CC/C=C(\C)CCC=C(C)C | 0.078 |  | 
11 | CC(C)=CCC/C(C)=C/CC/C(=C/COP(=O)(O)OP(=O)(O)O)CC(C)(C)C | 0.042 |  | 
